Screening results (PubChem)
Apaf1 inhib: human Apaf-1 inhibition; O14727; reconstituted apoptosome caspase-3 activity, DEVD-Rh110 fluorescence; inhibition, % at 20 µM; 0.71% of 330,000 active; AID 489030; active = inhibition of at least 40% at 20 µM;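 note: plate controls were DMSO wells for no effect and DEVD-CHO caspase inhibitor wells for full effect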
Target sequence (O14727 whole entry, looked up): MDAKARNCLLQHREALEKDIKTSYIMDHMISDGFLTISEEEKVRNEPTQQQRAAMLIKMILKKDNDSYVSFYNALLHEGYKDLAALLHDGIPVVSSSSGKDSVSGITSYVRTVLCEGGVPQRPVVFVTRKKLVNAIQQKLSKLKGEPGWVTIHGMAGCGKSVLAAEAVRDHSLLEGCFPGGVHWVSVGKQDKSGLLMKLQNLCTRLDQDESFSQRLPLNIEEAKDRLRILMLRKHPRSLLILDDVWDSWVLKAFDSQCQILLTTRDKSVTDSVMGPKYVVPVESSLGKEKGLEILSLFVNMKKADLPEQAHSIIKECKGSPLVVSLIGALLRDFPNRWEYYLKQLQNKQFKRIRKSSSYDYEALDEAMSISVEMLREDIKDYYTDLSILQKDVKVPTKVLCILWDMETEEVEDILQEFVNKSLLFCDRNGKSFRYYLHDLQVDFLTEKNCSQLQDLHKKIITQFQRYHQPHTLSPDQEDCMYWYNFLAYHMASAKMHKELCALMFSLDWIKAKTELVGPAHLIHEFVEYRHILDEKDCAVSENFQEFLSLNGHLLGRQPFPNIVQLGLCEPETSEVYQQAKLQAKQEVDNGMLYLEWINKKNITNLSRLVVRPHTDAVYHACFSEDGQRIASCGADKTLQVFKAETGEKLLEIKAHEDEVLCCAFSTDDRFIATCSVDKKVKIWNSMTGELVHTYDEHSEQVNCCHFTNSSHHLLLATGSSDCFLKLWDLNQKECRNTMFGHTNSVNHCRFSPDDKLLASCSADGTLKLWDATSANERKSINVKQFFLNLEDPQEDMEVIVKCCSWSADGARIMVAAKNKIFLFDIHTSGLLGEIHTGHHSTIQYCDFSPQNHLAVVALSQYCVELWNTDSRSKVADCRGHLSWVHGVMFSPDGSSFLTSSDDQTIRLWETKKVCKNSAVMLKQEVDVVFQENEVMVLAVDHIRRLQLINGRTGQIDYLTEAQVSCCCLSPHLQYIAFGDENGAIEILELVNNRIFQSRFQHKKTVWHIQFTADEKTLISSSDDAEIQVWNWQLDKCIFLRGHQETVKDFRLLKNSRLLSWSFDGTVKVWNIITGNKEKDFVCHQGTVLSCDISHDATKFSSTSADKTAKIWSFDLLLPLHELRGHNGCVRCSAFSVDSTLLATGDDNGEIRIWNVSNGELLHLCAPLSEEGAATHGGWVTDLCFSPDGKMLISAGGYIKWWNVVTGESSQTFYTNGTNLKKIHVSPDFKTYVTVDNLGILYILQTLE
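System: Apoptosome proteins | Medium: Hepes pH 7.5 with detergent and BSA | Also added: Cytochrome c trigger plus (Z-DEVD)2-Rh110 caspase-3 substrate | Incubation: 30 min compound preincubation, 50 min activation, room temperature | Detection: Rhodamine 110 fluorescence at Ex 480/Em 540 nm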
SENP8 block-1: SENP8 protease inhibition. inhibition, % at 10 µM. purified SENP8, Z-RLRGG-aminoluciferin cleavage, luminescence. 1.2% of 330,000 active. AID 2540; in the data active = inhibition above about 50%
SENP7 inh: inhibitors of human SENP7 protease; AID 434973; Q9BQF6; recombinant SENP7, Z-RLRGG-aminoluciferin luminescence, 40 min; 1.5% of 330,000 active; inhibition, % at 5 µM;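 active = inhibition above about 50% at the single test dose, limit read from the data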;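 note: plate controls were DMSO with enzyme for no effect and no enzyme buffer wells for full effect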
SENP8 block-2: inhibitors of human SENP8 protease. Q96LD8. recombinant SENP8, Nedd8 substrate fluorescence. inhibition, % at 20 µM. 0.64% of 360,000 active. AID 602440; in the data active = inhibition mostly above about 40%, no sharp cut-off; inactive = mostly below about 27%
SENP6 inh: inhibitors of human SENP6 protease; Q9GZR1; 1.8% of 330,000 active; AID 2599; Recombinant SENP6 catalytic domain, aminoluciferin luminescence; inhibition, % at 10 µM;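 active = inhibition above about 50% at the single tested dose, limit read from the data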;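 note: plate controls were DMSO wells with enzyme for no effect and DMSO wells lacking enzyme for full effect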
SENP1 FRET inh: SENP1 (human) catalytic domain inhibition; AID 624204; inhibition, % at 10 µM; recombinant SENP1 catalytic domain, CyPet-SUMO1-YPet FRET cleavage; 0.21% of 360,000 active;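 active = inhibition at least 30% at 10 µM, raw YFP signal under a set limit, fluorescence ratio 0.5 to 1.5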;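 note: 0% = enzyme with DMSO and 100% = no enzyme wells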
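material = recombinant human SENP1 catalytic domain, His6-tagged | quantity = 20 pM enzyme | reagent = 25 nM SUMO1 FRET substrate | compound dosing = 10 µM single point, 0.5% DMSO | timing = 50 min enzyme reaction, room temperature, light-protected | detection = FRET, CFP and YFP emission | control set = no-enzyme low, enzyme-DMSO high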
SENP8 conf-1: human SENP8 inhibition, confirmed; inhibition, % at 12.5 µM; shares compounds with SENP7 inh; Recombinant SENP8, Z-RLRGG-aminoluciferin luminescence, 60 min; 40% of 6,200 active; AID 488912;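 active = mean inhibition across replicates above about 50%, limit read from the data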
SENP6 conf: human SENP6 inhibition, confirmed | shares compounds with SENP7 inh | recombinant SENP6, Z-RLRGG-aminoluciferin luminescence | inhibition, % at 12.5 µM | 58% of 6,200 active | AID 488915
SENP7 confirm: confirmation of human SENP7 protease inhibitors; shares compounds with SENP7 inh; recombinant SENP7, Z-RLRGG-aminoluciferin luminescence, 40 min; inhibition, % at 12.5 µM; 69% of 6,200 active; AID 488917
Casp3 select: caspase-3 inhibition (SENP selectivity assay). shares compounds with SENP7 inh. purified caspase-3, Z-DEVD-aminoluciferin luminescence, 60 min. inhibition, % at 12.5 µM. 60% of 6,200 active. AID 488918;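 active = mean inhibition above about 50%, limit read from the data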;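 note: plate controls were enzyme with DMSO for no effect and wells without caspase-3 for full effect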
SENP luc ctr: interferes with luciferase luminescence in SENP counter-screen; shares compounds with SENP7 inh; Pre-incubated SENP8/Z-RLRGG-aminoluciferin, luciferase luminescence interference; inhibition, % at 12.5 µM; 39% of 6,200 active; AID 488919;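 active = mean inhibition above about 50% when retested at one dose, limit read from the data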;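 note: plate controls were DMSO wells with completed reaction for no effect and substrate without enzyme for full effect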
Apaf-1 inh conf: Apaf-1 inhibition, single-dose confirmed. shares compounds with Apaf1 inhib. reconstituted apoptosome, caspase-3 DEVD-Rh110 fluorescence. inhibition, % at 20 µM. 25% of 1,800 active;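 active = mean inhibition of at least 40% at 20 µM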;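 note: plate controls were DMSO wells for no effect and DEVD-CHO caspase inhibitor control wells for full effect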
Rh110 interf inh: Rh110 signal interference in Apaf-1 inhibitor counter-screen. shares compounds with Apaf1 inhib. Rh110 fluorescence interference, quenched caspase reaction. activation (fluorescence interference), % at 20 µM. 1,800 tested, under 10 active;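 active = signal rise of 40% or more at 20 µM, treated as a fluorescence artifact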
Fluor interf inh: Apaf-1 inhibitor counter-screen fluorescence artifact. shares compounds with Apaf1 inhib. fluorescence interference counterscreen, Apaf-1 assay format. IC50, µM. 460 tested, under 10 active. AID 588538; call rule not given here
SENP8 conf-2: SENP8 (human) inhibition, single concentration confirmation; shares compounds with SENP8 block-2; purified SENP8, Nedd8-AMC/pro-Nedd8 cleavage fluorescence, 30 min; inhibition, % at 25 µM; 15% of 1,400 active; in the data active = inhibition mostly above about 39%, no sharp cut-off; inactive = mostly below about 34%
Numbers without * were called inactive; nt = no result given. An excerpt weighted towards active compounds, which were near 2.9% of everything screened.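 Rule for the calls, unless noted: active = mean inhibition above about 50% in the one-dose retest (limit read from the data); inactive = the rest.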

SMILES	Apaf1 inhib	SENP8 block-1	SENP7 inh	SENP8 block-2	SENP6 inh	SENP1 FRET inh	SENP8 conf-1	SENP6 conf	SENP7 confirm	Casp3 select	SENP luc ctr	Apaf-1 inh conf	Rh110 interf inh	others
Cc1cc(C)cc(N=Cc2ccc([N+](=O)[O-])s2)c1	18	29	17	75*	57*	-1	14	41	9	-4	-3	nt	nt	SENP8 conf-2=83*
Cc1ccc(S(=O)(=O)/N=C2\C=C(Nc3cccc(C(=O)O)c3)C(=O)c3ccccc32)c(C)c1	90*	94*	55*	81*	95*	-1	60*	97*	48	19	0	85*	20
C/C(=N\NC(=O)CNc1cccc2ccccc12)c1ccccc1	83*	54*	19	-351	73*	-13	0	4	10	1	0	15	8
COc1cc(C(=O)c2nccc3cc(OC)c(OC)cc23)c([N+](=O)[O-])cc1OC	36	84*	90*	106*	95*	39*	26	56*	24	-1	-5	nt	nt	SENP8 conf-2=80*
COc1cc(F)ccc1-c1csc(C(C)(O)c2ccccc2)n1 (stereo unspecified)	nt	nt	nt	-4	nt	-1	nt	nt	nt	nt	nt	nt	nt
CN(CC(=O)NCC(c1ccco1)N1CCCCC1)S(=O)(=O)c1ccc(Cl)cc1 (stereo unspecified)	5	-8	-1	0	-12	0	nt	nt	nt	nt	nt	nt	nt
COc1ccc(NC(=O)CSc2nc3c(c(-c4cccs4)c2C#N)CN(C)CC3)cc1OC	67*	40	23	52*	68*	46	-1	2	5	4	0	9	4	SENP8 conf-2=1
Cc1cc(NC(=O)CSCC(=O)Nc2ccc(Cl)c(C(F)(F)F)c2)no1	-1	10	-3	10	-5	0	nt	nt	nt	nt	nt	nt	nt
Cc1ccc(C(=O)NNc2cc(N3CCCC3)nc(N3CCCC3)n2)cc1	97*	95*	42	nt	82*	nt	52*	87*	50*	-1	-2	89*	8	Fluor interf inh=>100
O=c1[nH]c(Nc2ccccc2Cl)cc2ccccc12	98*	96*	92*	-492	99*	-70	57*	86*	69*	27	-2	79*	14	Fluor interf inh=>100
CC(C)CCN1C(=O)C2(OCCCO2)c2cc(Cl)ccc21	16	-10	-14	8	-14	8	nt	nt	nt	nt	nt	nt	nt
Cc1cccc(/C=C2/Sc3ccc(C(=O)NCCN4CCCC4)cc3NC2=O)c1	33	-21	-4	-61	-4	-11	nt	nt	nt	nt	nt	nt	nt
O=[N+]([O-])c1ccccc1N/N=C/c1c[nH]c2ccccc12	1	63*	79*	41*	82*	4	31	44	96*	30	8	nt	nt	SENP8 conf-2=17
Cc1ccccc1-c1ccc2c(c1)O[C@H](CN(C)C(=O)C1CC1)[C@@H](C)CN([C@@H](C)CO)S2(=O)=O	nt	nt	nt	12	nt	0	nt	nt	nt	nt	nt	nt	nt
COc1cc(OC)c(C2Oc3nc(SC)nnc3-c3ccccc3N2C(C)=O)cc1OC (stereo unspecified)	-5	-12	-12	-6	-5	1	nt	nt	nt	nt	nt	nt	nt
CCOC(=O)c1c(N)n(CCOC(=O)c2cccs2)c2nc3ccccc3nc12	95*	43	47	-282	84*	-123	8	6	10	4	0	10	9
O=C1Cc2ccccc2C(=O)N1Cc1ccccc1	52*	94*	79*	85*	91*	-5	39	88*	64*	72*	-7	76*	8	Fluor interf inh=>100;SENP8 conf-2=35
c1ccc(-c2n[nH]c(-c3ccccn3)n2)cc1	0	32	64*	41*	61*	0	51*	51*	86*	83*	64*	nt	nt	SENP8 conf-2=11
O=C1c2ccccc2C(=O)N1CCC#C/C=C1\c2ccccc2C(=O)N1c1ccccc1	nt	nt	nt	2	nt	-10	nt	nt	nt	nt	nt	nt	nt
O=C(O)c1cccc(NC2=C(N3CCOCC3)C(=O)c3ccccc3C2=O)c1	84*	57*	42	59*	75*	-49	69*	81*	60*	64*	5	81*	-38	Fluor interf inh=>100
Cc1ccc(C(=O)/C=C/C(=O)O)cc1	11	-1	-1	22	-3	-1	nt	nt	nt	nt	nt	nt	nt
O=C1Cc2ccccc2C(=O)N1c1cccc(Cl)c1	29	10	18	71*	52*	-3	9	33	22	14	3	nt	nt	SENP8 conf-2=41
O=[N+]([O-])c1ccc(C=Nc2ccc(Cl)c([N+](=O)[O-])c2)s1	19	35	21	76*	50*	5	5	40	22	4	3	nt	nt	SENP8 conf-2=80*
c1ccc(-c2c3ccccc3nc3[nH]c4ccccc4c23)cc1	21	-8	8	-472	-3	-119	nt	nt	nt	nt	nt	nt	nt
COc1ccc(CNC(=O)c2c(C)oc3c2C(=O)c2ccccc2C3=O)cc1	67*	34	38	64*	66*	13	33	61*	21	70*	6	71*	12	Fluor interf inh=>100
COc1cc(OC)c(C(=O)OCC(=O)NC23CC4CC(CC(C4)C2)C3)cc1OC	6	-1	-4	-23	0	1	nt	nt	nt	nt	nt	nt	nt
C(#CC1CCCCC1)c1ccc2c(c1)COc1c3ccccc3nn1-2	9	16	19	-2	37	0	nt	nt	nt	nt	nt	nt	nt
